# Data from ChEMBL document CHEMBL1128298, “Synthesis and evaluation of pharmacological and pharmacokinetic properties of monopropyl analogs of 5-, 7-, and 8-[[(trifluoromethyl)sulfonyl]oxy]-2-aminotetralins: central dopamine and serotonin receptor activity” (J Med Chem, 1995).
# Active and inactive are the calls of the source. No cut-off for these calls is given here.
# How the values were obtained:
# [1] = target: T1, 5-hydroxytryptamine receptor 1A (Mus musculus, UniProt Q64264); assay: In vitro binding affinity towards 5-hydroxytryptamine 1A receptor by using [3H]-8-OH-DPAT as radioligand
# T1 sequence (Q64264 whole entry): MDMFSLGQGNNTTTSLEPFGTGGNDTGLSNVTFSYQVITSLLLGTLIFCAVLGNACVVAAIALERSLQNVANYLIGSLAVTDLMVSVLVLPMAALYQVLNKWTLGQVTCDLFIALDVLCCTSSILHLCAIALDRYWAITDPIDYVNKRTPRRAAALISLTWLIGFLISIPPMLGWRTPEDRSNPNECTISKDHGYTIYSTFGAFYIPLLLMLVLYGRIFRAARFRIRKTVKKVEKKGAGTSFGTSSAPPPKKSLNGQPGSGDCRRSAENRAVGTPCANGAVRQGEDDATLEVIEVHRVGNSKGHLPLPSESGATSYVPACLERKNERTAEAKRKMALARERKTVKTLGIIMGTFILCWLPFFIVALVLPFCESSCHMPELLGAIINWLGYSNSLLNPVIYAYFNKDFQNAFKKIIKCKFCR
# Summary of the method: (§1)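 Radioligand competition binding at cloned mammalian receptors expressed in CHO-K1 cells, 1 h at room temperature, pH 7.4. Ligands: 5-HT1A [3H]-8-OH-DPAT 1 nM in 50 mM Tris/10 mM MgCl2. 5-HT1Dα/β [3H]-5-HT 1.7 nM in Tris/MgCl2/EDTA/0.1% ascorbate. D2 [3H]U86170 1 nM in 20 mM HEPES/10 mM MgSO4. D3 [3H]spiperone 0.5 nM in HEPES/MgCl2/NaCl/EDTA. Filtration and scintillation counting; 11 concentrations in duplicate; IC50 by nonlinear fit converted to Ki via Cheng–Prusoff.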
# [2] = Oral bioavailability in rat; assay type: ADME, organism-based; details: in vivo
# Summary of the method: (§2)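 Rats with arterial catheters, dosed 24 h after surgery. Dosing po by gavage after 18 h fast, or iv; doses 25 µmol/kg po and 5 µmol/kg iv. Blood sampled 5 min–12 h and analysed by GC-MS after dichloromethane extraction at pH 11, in duplicate. Bioavailability from po/iv AUC ratio; half-life estimated graphically from the elimination phase after oral dosing.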
# [3] = Plasma half life was determined in rats; assay type: ADME, organism-based; details: rat; summary of the method: as §2
# Rattus norvegicus [4] = organism: Rattus norvegicus; assay: post-synaptic activity was determined by locomotor activity (LMA) in Non pretreated rats; assay type: functional
# Summary of the method: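 Nonpretreated male Sprague-Dawley rats; test drug sc in the neck or po by gavage, n = 4. Placed singly in photocell motility meters immediately after dosing; activity recorded for 30 min. Results expressed as percent of saline controls.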
# Rattus norvegicus [5] = assay: uM/kg; assay type: functional
# Rattus norvegicus [6] = assay: […] decrease in the accumulation of 5-HTP (5-Hydroxytryptophan) in non pretreated rat striatal brain at dose 0.25 umol/kg; assay type: functional; set-up: scale not given: the % may be the effect or the level left
# Summary of the method: (§3)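 Male Sprague-Dawley rats (200–300 g) without reserpine. Test drug sc, or po by gavage after 18 h fast. NSD 1015 decarboxylase inhibition before decapitation. DOPA and 5-HTP in limbic and striatal regions measured by HPLC-electrochemical detection. Results given as percent of saline controls, mean ± SEM, n = 16 controls and 4 treated.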
# Rattus norvegicus [7] = assay: […] decrease in the accumulation of DOPA (3,4-dihydroxyphenylalanine) in non pretreated rat striatal brain at dose 0.25 umol/kg; assay type: functional; set-up: scale not given: the % may be the effect or the level left; summary of the method: as §3
# Rattus norvegicus [8] = assay: […] decrease in the accumulation of DOPA (3,4-dihydroxyphenylalanine) in rat striatal brain; partial response at 50 uM/Kg; assay type: functional, organism-based
# Summary of the method: (§4)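 Male Sprague-Dawley rats (200–300 g) pretreated with reserpine 5 mg/kg sc 18 h before test drug. Test drug sc 60 min and NSD 1015 30 min before decapitation. DOPA and 5-HTP in limbic, striatal and hemispheral brain areas determined by HPLC with electrochemical detection. ED50 (µmol/kg) is the dose producing half-maximal decrease, from sigmoidal fit to dose–response curves, with 95% confidence limits.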
# Rattus norvegicus [9] = assay: […] decrease in the accumulation of 5-HTP (5-Hydroxytryptophan) in non pretreated rat limbic brain at dose 0.25 umol/kg; assay type: functional; set-up: scale not given: the % may be the effect or the level left; summary of the method: as §3
# Rattus norvegicus [10] = assay: […] decrease in the accumulation of DOPA (3,4-dihydroxyphenylalanine) in non pretreated rat limbic brain at dose 0.25 umol/kg; assay type: functional; set-up: scale not given: the % may be the effect or the level left; summary of the method: as §3
# Rattus norvegicus [11] = assay: […] decrease in the accumulation of DOPA (3,4-dihydroxyphenylalanine) in rat limbic brain; partial response at 50 uM/Kg; assay type: functional, organism-based; summary of the method: as §4
# Rattus norvegicus [12] = organism: Rattus norvegicus; assay: […] decrease in the accumulation of 5-HTP (5-Hydroxytryptophan) in rat hemispheral brain; assay type: functional; summary of the method: as §4
# Rattus norvegicus [13] = assay: […] decrease in the accumulation of DOPA (3,4-dihydroxyphenylalanine) in rat hemispheral brain; partial response at 50 uM/Kg; assay type: functional, organism-based; summary of the method: as §4
# Rattus norvegicus [14] = organism: Rattus norvegicus; assay: […] decrease in the accumulation of 5-HTP (5-Hydroxytryptophan) in rat striatal brain; assay type: functional; summary of the method: as §4
# Rattus norvegicus [15] = assay: behavioral syndrome(flat body posture and forepaw treading) at 0.25 µmol/kg
# Rattus norvegicus [16] = assay: behavioral syndrome(flat body posture and forepaw treading) at 0.25 umol/Kg
# [17] = target: T2, 5-hydroxytryptamine receptor 1D (Homo sapiens, UniProt P28221); assay: In vitro binding affinity towards 5-hydroxytryptamine 1D receptor alpha by using [3H]-5-HT as radioligand
# T2 sequence (P28221 whole entry): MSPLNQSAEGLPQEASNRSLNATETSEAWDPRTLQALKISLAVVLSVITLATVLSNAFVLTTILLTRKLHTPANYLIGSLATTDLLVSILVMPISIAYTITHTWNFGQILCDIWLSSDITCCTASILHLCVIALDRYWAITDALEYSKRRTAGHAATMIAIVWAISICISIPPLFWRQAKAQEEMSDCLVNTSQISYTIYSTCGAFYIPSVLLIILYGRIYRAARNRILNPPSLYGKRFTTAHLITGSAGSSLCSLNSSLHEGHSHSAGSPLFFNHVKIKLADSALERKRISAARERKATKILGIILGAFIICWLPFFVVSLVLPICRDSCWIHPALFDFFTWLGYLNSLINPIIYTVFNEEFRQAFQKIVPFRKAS
# [18] = target: T2, 5-hydroxytryptamine receptor 1D; assay: In vitro binding affinity towards 5-hydroxytryptamine 1D receptor alpha by using [3H]5-HT as radioligand
# [19] = Plasma clearance was determined for the compound in rats; assay type: ADME, organism-based; details: rat; summary of the method: as §2
# D(2) dopamine receptor [20] = target: T3, D(2) dopamine receptor (Homo sapiens, UniProt P14416)
# T3 sequence (P14416 whole entry): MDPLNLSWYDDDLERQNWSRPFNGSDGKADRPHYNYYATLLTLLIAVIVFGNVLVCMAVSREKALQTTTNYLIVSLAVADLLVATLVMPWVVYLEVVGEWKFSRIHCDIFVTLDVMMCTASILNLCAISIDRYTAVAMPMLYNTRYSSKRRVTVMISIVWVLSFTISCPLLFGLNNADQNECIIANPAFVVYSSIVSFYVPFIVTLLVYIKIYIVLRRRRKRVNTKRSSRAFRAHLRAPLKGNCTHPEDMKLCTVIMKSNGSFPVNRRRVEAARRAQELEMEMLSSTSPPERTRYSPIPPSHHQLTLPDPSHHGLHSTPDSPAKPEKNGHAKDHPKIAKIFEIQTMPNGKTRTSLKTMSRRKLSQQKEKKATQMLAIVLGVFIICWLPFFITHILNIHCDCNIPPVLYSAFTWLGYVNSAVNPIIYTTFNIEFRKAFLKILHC
# D(3) dopamine receptor = D(3) dopamine receptor (Homo sapiens, UniProt P35462); assay: In vitro binding affinity towards Dopamine receptor D3 by using [3H]spiperone as radioligand
# Chain of D(3) dopamine receptor (P35462 whole entry): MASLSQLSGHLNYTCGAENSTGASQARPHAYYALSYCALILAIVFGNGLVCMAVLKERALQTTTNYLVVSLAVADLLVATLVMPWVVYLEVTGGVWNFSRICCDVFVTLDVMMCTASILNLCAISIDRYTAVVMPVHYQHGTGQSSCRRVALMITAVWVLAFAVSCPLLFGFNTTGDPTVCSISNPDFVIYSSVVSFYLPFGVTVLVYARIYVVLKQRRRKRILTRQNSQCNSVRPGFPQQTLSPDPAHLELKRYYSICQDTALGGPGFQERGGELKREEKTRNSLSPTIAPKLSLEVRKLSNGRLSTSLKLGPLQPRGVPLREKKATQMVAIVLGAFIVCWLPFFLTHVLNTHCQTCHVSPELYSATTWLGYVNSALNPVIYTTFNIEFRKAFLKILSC
# Summary of the method: as §1, with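 “7.4.” for “7.4. Ligands: 5-HT1A [3H]-8-OH-DPAT 1 nM in 50 mM Tris/10 mM MgCl2. 5-HT1Dα/β [3H]-5-HT 1.7 nM in Tris/MgCl2/EDTA/0.1% ascorbate.”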
# D(2) dopamine receptor [21] = target: T3, D(2) dopamine receptor; assay: In vitro binding affinity towards Dopamine receptor D2 by using [3H]spiperone as radioligand
# [22] = target: T2, 5-hydroxytryptamine receptor 1D; assay: In vitro binding affinity towards 5-HT1D alpha receptor by using [3H]5-HT as radioligand; summary of the method: as §1
# D(2) dopamine receptor [23] = target: T3, D(2) dopamine receptor; assay: In vitro binding affinity towards dopamine D2 receptor by using [3H]U-86170 as radioligand; summary of the method: as §1
# Rattus norvegicus [24] = organism: Rattus norvegicus; assay: post-synaptic activity was determined by locomotor activity (LMA) in reserpine pretreated rats and no. of counts/30 min was reported (***p<0.005); assay type: functional
# Rattus norvegicus [25] = assay: (§5) […] decrease in the accumulation of 5-HTP (5-uM/Kg; assay type: functional, organism-based
# Rattus norvegicus [26] = assay: […] decrease in the accumulation of DOPA (3,4-dihydroxyphenylalanine) in rat striatal brain;Inactive at 50 uM/Kg; assay type: functional, organism-based; summary of the method: as §4
# Rattus norvegicus [27] = assay: […] decrease in the accumulation of DOPA (3,4-dihydroxyphenylalanine) in rat limbic brain;Inactive at 50 uM/Kg; assay type: functional, organism-based; summary of the method: as §4
# Rattus norvegicus [28] = assay: as §5; assay type: functional, organism-based; remark: listed apart in the source
# Rattus norvegicus [29] = assay: […] decrease in the accumulation of DOPA (3,4-dihydroxyphenylalanine) in rat hemispheral brain;Inactive at 50 uM/Kg; assay type: functional, organism-based; summary of the method: as §4
SMILES,Ki [1] [nM],bioavailability [2] [%],half-life [3] [h],No. of rats displaying DA syndrome (Rattus norvegicus [5]),ED50 (Rattus norvegicus [8]),ED50 (Rattus norvegicus [11]),ED50 (Rattus norvegicus [12]) [µmol/kg],ED50 (Rattus norvegicus [13]),Ki [17] [nM],Ki [18] [nM],Ki (D(2) dopamine receptor [20]) [nM],Ki (D(3) dopamine receptor) [nM],Ki (D(2) dopamine receptor [21]) [nM],other results
CCCN(CCC)[C@@H]1CCc2cccc(O)c2C1,0.5,2.4,1.2,0,Weak activity,Weak activity,0.05,Weak activity,,,,,,Locomotor activity (% of saline control) (Rattus norvegicus [4]): 64%; Control (Rattus norvegicus [6]): 48%; Control (Rattus norvegicus [7]): 80%; Control (Rattus norvegicus [9]): 50%; Control (Rattus norvegicus [10]): 94%; ED50 (Rattus norvegicus [14]): 0.047 µmol/kg; No. of rats with 5-HT syndrome (Rattus norvegicus [15]): 4; No. of rats with 5-HT syndrome (Rattus norvegicus [16]): 4
CCCN(CCC)C1CCc2cccc(OS(=O)(=O)C(F)(F)F)c2C1 (racemic),0.8,11.2,1.5,,Weak activity,Weak activity,13.8,Weak activity,127,12,62,273,> 413,clearance [19]: 57 mL/min/kg
CCCNC1CCc2cccc(OS(=O)(=O)C(F)(F)F)c2C1 (racemic),2.8,,,,,,,,,15,108,691,> 413,
CCCN[C@@H]1CCc2ccc(OS(=O)(=O)C(F)(F)F)cc2C1.Cl,222,,,4,,,,,340,,,359,,Ki [22]: 125 nM; Ki (D(2) dopamine receptor [23]): 50 nM; Counts/30 min (Rattus norvegicus [24]): 2153; ED50 (Rattus norvegicus [25]): Weak activity; ED50 (Rattus norvegicus [26]): inactive; ED50 (Rattus norvegicus [27]): inactive; ED50 (Rattus norvegicus [28]): Weak activity; ED50 (Rattus norvegicus [29]): inactive
